The results in this text go back to ChEMBL document CHEMBL4138134, “Antiplasmodial Chromanes and Chromenes from the Monotypic Plant Species Koeberlinia spinosa” (J Nat Prod, 2018).

One test has as its system A2780. The experiment in a line: Cytotoxicity against human A2780 cells after 2 days by Alamar blue assay. It counts as cell-based. As to conditions: A2780, 48 h. (In general: Resazurin is reduced to fluorescent resorufin, in cell work by metabolically active cells.)
The next test deals with Plasmodium falciparum. The experiment in a line: Antimalarial activity against chloroquine/mefloquine-resistant Plasmodium falciparum Dd2 measured after 72 hrs by SYBR green1 dye based fluorescence assay. It counts as functional, organism-based. Summed up:
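Whole-parasite growth inhibition, 72 h treatment, SYBR Green I fluorescence read-out, IC50 derived. Both fractions and isolated compounds were tested on the chloroquine/mefloquine-resistant Dd2 strain. Artemisinin served as positive control.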

The mark [1] stands for this setting: Plasmodium falciparum, Dd2, 72 h.

With `C/C(=C/CC/C(C)=C/C(=O)C[C@]1(C)CCc2cc(O)cc(C)c2O1)CO`, the IC50 (commonly the concentration that inhibits the measured activity by half) in the test with A2780 is greater than 10 µM; in the test with Plasmodium falciparum (setting [1]), 24 µM. For the compound `COc1cc(C)c2c(c1)CC[C@@](C)(CC(=O)/C=C(\C)CC/C=C(\C)CO)O2`, the IC50 in the test on A2780 was greater than 10 µM; in the test with Plasmodium falciparum (setting [1]), 24 µM. Compound `C/C(=C/C(=O)C[C@]1(C)CCc2cc(O)cc(C)c2O1)CC/C=C(\C)CO` had an IC50 with A2780 greater than 10 µM.

For `C/C(=C\CC/C(C)=C/C(=O)C[C@]1(C)C=Cc2cc(O)cc(C)c2O1)CO`, the IC50 is greater than 10 µM in the test with A2780 and greater than 112 µM with Plasmodium falciparum (setting [1]).

For the compound `C/C(=C\CC/C(C)=C/C(=O)C[C@]1(C)CCc2cc(O)cc(C)c2O1)CO`, the IC50 is greater than 10 µM in the test on A2780 and greater than 112 µM with Plasmodium falciparum (setting [1]). In turn, `C/C(=C/CC/C(C)=C\C(=O)C[C@]1(C)CCc2cc(O)cc(C)c2O1)CO` came in with an IC50 in the test on A2780 greater than 10 µM. On to `C/C(=C\CC/C(C)=C/CC[C@]1(C)C=Cc2cc(O)cc(C)c2O1)CO`, for which the IC50 in the test on A2780 is greater than 10 µM. `CC1=CCCC(C)(CC(=O)C[C@]2(C)CCc3cc(O)cc(C)c3O2)OC1` (single isomer, unassigned; diastereomer 1): the IC50 with A2780 is greater than 10 µM; in the test with Plasmodium falciparum, 109 µM. In the test with Plasmodium falciparum, `CC1=CCCC(C)(CC(=O)C[C@]2(C)CCc3cc(O)cc(C)c3O2)OC1` (single isomer, unassigned; diastereomer 2) returned an IC50 of 23 µM. This lies in the double-digit micromolar range.

Regarding `C[C@@H]1CC[C@H]2[C@@H](C)C(=O)O[C@@H]3O[C@@]4(C)CC[C@@H]1[C@]32OO4` [ARTEMISININ], the IC50 in the test with Plasmodium falciparum (setting [1]) is 0.009 µM.
